About 1,200 (0.4%) of roughly 300,000 compounds were called active.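 The calls were made as follows: active = B-score over 3 SD under the library average, no early fluorescence shift, positive overall ratio signal; inactive = the rest.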 Many of the other results were omitted from the sample, so actives are more common in it than they were.

In the assay the target is Short transient receptor potential channel 4 (Mus musculus) (UniProt Q9QUQ5). The assay is described as follows: inhibitors of mouse TRPC4 channel, primary screen, Fluo4 calcium, HEK293 TRPC4beta/mu-opioid cells (AID 2247). Particulars: DAMGO-evoked Fluo4 calcium flux, at 10 µM; active compounds read low. The gist of the method: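 System: stable TRPC4beta/mu-opioid receptor HEK293 cells; Dosing: single-point compound dosing; Measured by: Fluo4 Ca2+ flux fluorescence; Read-out basis: per-well B score of integrated baseline-normalized Fluo4 ratio.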
Short transient receptor potential channel 4 (Mus musculus), sequence (Q9QUQ5 whole entry, looked up): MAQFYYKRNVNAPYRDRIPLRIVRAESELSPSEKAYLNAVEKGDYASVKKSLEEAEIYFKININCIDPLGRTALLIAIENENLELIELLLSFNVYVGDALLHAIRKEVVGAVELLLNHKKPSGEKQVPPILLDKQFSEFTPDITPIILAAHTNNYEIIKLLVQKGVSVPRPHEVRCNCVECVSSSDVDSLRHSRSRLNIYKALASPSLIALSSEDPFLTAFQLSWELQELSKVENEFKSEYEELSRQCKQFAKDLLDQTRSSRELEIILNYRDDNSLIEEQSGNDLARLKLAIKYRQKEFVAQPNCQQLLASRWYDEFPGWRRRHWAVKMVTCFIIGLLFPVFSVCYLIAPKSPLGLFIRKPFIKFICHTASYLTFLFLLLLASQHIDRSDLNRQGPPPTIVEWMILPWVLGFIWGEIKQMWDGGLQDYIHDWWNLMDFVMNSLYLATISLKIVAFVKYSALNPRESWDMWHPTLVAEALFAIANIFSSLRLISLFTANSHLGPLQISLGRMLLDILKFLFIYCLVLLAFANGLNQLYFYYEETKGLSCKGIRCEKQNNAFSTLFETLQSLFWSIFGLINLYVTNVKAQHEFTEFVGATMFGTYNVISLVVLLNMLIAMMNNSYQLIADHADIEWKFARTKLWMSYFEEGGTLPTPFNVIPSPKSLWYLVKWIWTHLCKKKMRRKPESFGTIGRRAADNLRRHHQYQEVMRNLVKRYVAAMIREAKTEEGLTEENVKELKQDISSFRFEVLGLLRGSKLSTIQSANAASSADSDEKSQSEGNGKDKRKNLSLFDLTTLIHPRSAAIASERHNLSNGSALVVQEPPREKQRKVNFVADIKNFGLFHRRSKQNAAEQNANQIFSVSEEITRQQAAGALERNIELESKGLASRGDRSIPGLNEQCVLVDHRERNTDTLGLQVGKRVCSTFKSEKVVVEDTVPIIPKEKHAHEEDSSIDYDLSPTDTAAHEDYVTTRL
A general note: Calcium flux is commonly read through the fluorescence of an indicator in the cells.
In the case of `Cc1cccc(-c2ncc(CN3CCC(CO)(CCCc4ccccc4)CC3)cn2)c1`, the B-score entry was “inactive”.

`CN(C)CCN(C(=O)CN1C(=O)c2ccccc2C1=O)c1nc2cc3c(cc2s1)OCCO3`: the B-score result was “inactive”. To `O=C(O)c1ccccc1C(=O)Nc1ccccc1[N+](=O)[O-]` belongs “inactive”; to `Cc1cc(C)c2cc(CN(Cc3nnnn3Cc3ccc(F)cc3)C3CCCC3)c(=O)[nH]c2c1`, “inactive”; to `Cn1c(C(=O)N2CCCC(C(=O)NCc3ccccc3)C2)cc2sccc21` (stereo unspecified), “inactive”. To `Nc1ccc(C(=O)N2CCN(S(=O)(=O)c3ccc(Cl)cc3)CC2)cc1[N+](=O)[O-]` belongs “inactive”; to `O=C(CCN1CCc2ccccc2C(O)(c2ccccc2)C1)c1ccc2c(c1)OCCO2` (stereo unspecified), -7 (active). Take `NS(=O)(=O)c1ccc(CCNc2nc(C(F)(F)F)nc3ccccc23)cc1`: the B-score result is “inactive”. Turning to `OCC1(CCc2ccccc2)CCN(Cc2ccc3nsnc3c2)CC1`, the B-score is -7 (active). Turning to `COc1cc(CNC2CCCC2)c(Br)cc1OCc1ccccc1`, the B-score was -6 (active).

`CC(C)Cc1nc(Cl)c(C#N)c2c1CCC2`: the B-score result is “inactive”. Under `CN1CCNC(=O)C1CC(=O)N1CC=C(c2ccc(F)cc2)CC1` (stereo unspecified) stands “inactive”; under `Cc1ccc(NC(=O)CSc2nc(=O)n(CCN(C)C)c3c2CCCC3)c(C)c1`, “inactive”. To `CC(C)(C)c1cc2cccnc2n1Cc1cccc(F)c1` belongs -6 (active). Under `CSc1ccc(/C=N/NC(=O)c2cccc(Cl)c2)cc1` stands “inactive”; under `O=C(COc1ccccc1Cl)Nc1ccccc1C(=O)NC1CC1`, “inactive”; under `COc1ccc(CNC(=O)[C@@H]2CC=C[C@@H]3CCN(C4CC4)C(=O)[C@@H]32)cc1`, “inactive”. In the case of `Cc1cc(C)n2nc(C(=O)OCC(=O)N(CCC#N)c3ccc(F)cc3)nc2n1`, the B-score entry was “inactive”. To `CC(=O)Nc1ccc(S(=O)(=O)Oc2ccc(Br)cc2C(=S)N2CCOCC2)cc1` belongs “inactive”; to `COc1cccc(N(CC(=O)NCc2ccccc2)C(=O)CCC(=O)Nc2nccs2)c1`, “inactive”; to `Cc1c(CN2CCC(n3nccc3NC(=O)CCc3ccccc3)CC2)cnn1C`, -7 (active). To `CCc1nn(CCCC(=O)Nc2ccc(C)c(C)c2)c(=O)c2cc3occc3n12` belongs “inactive”; to `CCCSc1nc2c(c(=O)n(C)c(=O)n2C)n1Cc1ccc(C)cc1`, “inactive”. Under `O=C(NC1CC1)C1CCCN(C(=O)NC2CCCCC2)C1` (stereo unspecified) stands “inactive”; under `NC(=O)c1c(NC(=O)CSc2nc(N)cc(=O)[nH]2)sc2c1CCCC2`, “inactive”. On to `CN(CC(=O)Nc1cccc(F)c1)C(=O)C1=COCCO1`, for which the B-score result is “inactive”. With `O=C(CN1CCOc2ccccc21)N1CCC(Cc2ccccc2)CC1`, the B-score result is “inactive”.

Consider `COc1cccc2cc(C(N)=O)/c(=N\NC(=O)c3ccccc3)oc12`, for which the B-score was -6 (active).

As for `CCOc1ccc2nc(N3CCCN(C(=O)Nc4ccccc4C)CC3)c(C#N)cc2c1`, the B-score entry was “inactive”.

Regarding `COc1ccc(CN(C)Cc2nc3cc(OC)c(OC)cc3c(=O)[nH]2)c(OC)c1`, the B-score result is “inactive”.

With `CC(=O)Nc1ccc(NC(=O)C2CCCN2S(=O)(=O)c2cccc(C(F)(F)F)c2)cc1` (stereo unspecified), the B-score entry was “inactive”. To `Cc1ccc(-c2csc(NCCc3nc4cc(Cl)c(Cl)cc4n3CCOCCO)n2)cc1` belongs “inactive”.

Take `Cc1ccc(S(=O)(=O)CC(=O)Nc2sc(C)c(C)c2C(N)=O)cc1`: the B-score entry was “inactive”. To `Cc1nc2c(c(C)nn2-c2ccccc2)c(C)c1C` belongs “inactive”; to `COc1ccc(-n2cc(CN(C)Cc3n[nH]c(=O)[nH]3)c(-c3cccc(F)c3)n2)cc1`, “inactive”. To `CCN(CC)C(=O)Cn1cc(S(=O)(=O)CC(=O)NCc2ccc3c(c2)OCO3)c2ccccc21` belongs “inactive”; to `CCCCN(Cc1ccccc1)C(=O)C1CCN(Cc2sccc2C)CC1`, -6 (active); to `COc1ccc(CCN2C(=O)C(C)=C(C)C2=O)cc1OC`, “inactive”. To `CCC(C)OC(=O)C(C)Oc1ccc(-c2ccccc2)cc1` (stereo unspecified) belongs “inactive”; to `Cn1ncc(Br)c1C(=O)NC1CCCC1`, “inactive”. Consider `Cc1ccccc1OCC(=O)NNC(=O)c1ccc(-n2cncn2)c([N+](=O)[O-])c1`, for which the B-score entry was “inactive”.

The values are drawn from PubChem BioAssay AID2247 (Johns Hopkins Ion Channel Center, 2010).
